Data as given in ChEMBL document CHEMBL5357066, “Development of Novel Membrane Disrupting Lipoguanidine Compounds Sensitizing Gram-Negative Bacteria to Antibiotics” (ACS Med Chem Lett, 2024).

Legend:
Acinetobacter baumannii [1] = assay: Synergistic antibacterial activity against Acinetobacter baumannii ATCC 17978 assessed as novobiocin MIC at <=0.25 times MIC incubated for overnight by microbroth dilution checkerboard assay; format: functional
Summary of the method: (§1)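 Checkerboard microdilution under MIC conditions (TSB, overnight, 37 °C). Two-fold series of each agent were combined on one plate before bacteria were added, and single-agent MICs were measured on the same plate. FIC = sum of combination MIC/alone MIC for each agent, taken from the most synergistic well. Three independent repeats, mean ± SD. ≤0.5 was taken as strong synergy and 0.5–<1 as weak.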

Acinetobacter baumannii [2] = assay: Synergistic antibacterial activity against Acinetobacter baumannii AYE assessed as fold change in novobiocin MIC at <=0.25 times MIC incubated for overnight by microbroth dilution checkerboard assay relative to novobiocin alone; format: functional; summary of the method: as §1
[3] = Hemolytic activity in human Red blood cells at 512 microg/ml measured after 1 hrs by absorbance based assay relative to control; format: toxicity, cell-based, Erythrocyte; details: red blood cells (erythrocytes), at 512 µg/mL, read-out: Activity
Summary of the method: (§2)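 Titrations in PBS were incubated with freshly collected human red blood cells for 1 h at 37 °C. Controls were 0.1% Triton-X-100 (full lysis) and PBS alone (no lysis). After centrifugation, supernatant OD550 was read. % haemolysis = (AP−AB)/(AC−AB)×100. Data are means and standard error of three biological replicates.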

Klebsiella pneumoniae [4] = assay: Synergistic antibacterial activity against Klebsiella pneumoniae M6 assessed as fold change in novobiocin MIC at <=0.25 times MIC incubated for overnight by microbroth dilution checkerboard assay relative to novobiocin alone; format: functional; summary of the method: as §1
Cell membrane [5] = assay: Induction of outer membrane permeabilization in Escherichia coli NCTC 12923 assessed as increase fluorescence intensity by measuring NPN uptake factor measured immediately for 2 hrs by fluorescence based analysis; format: subcellular
Summary of the method: (§3)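 NPN outer-membrane uptake. Overnight TSB cultures (37 °C, 200 rpm) were subcultured 1:20 for 2 h to mid-log, washed, and resuspended in 5 mM HEPES with 5 mM glucose, pH 7.2. Cells were mixed with assay buffer containing 10 µM NPN, then with compound, polymyxin B (positive control) or buffer. Fluorescence (ex 350, em 420 nm) was monitored immediately for 2 h.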

Pseudomonas aeruginosa [6] = assay: Synergistic antibacterial activity against Pseudomonas aeruginosa PAO1 assessed as fold change in novobiocin MIC at <=0.25 times MIC incubated for overnight by microbroth dilution checkerboard assay relative to novobiocin alone; format: functional
Summary of the method: (§4)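 Checkerboard microdilution in Tryptic Soy Broth, run like the MIC assay. Overnight TSB cultures were back-diluted to OD 0.01 and added 1:1 to the combined two-fold series of both agents, then incubated overnight at 37 °C. Growth/no-growth was called at <0.1 OD600. MICs alone were read on the same plates. FIC index came from the most synergistic well; three independent repeats, mean ± SD.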

Klebsiella pneumoniae [7] = assay: Synergistic antibacterial activity against […] Klebsiella pneumoniae NCTC 13368 assessed as novobiocin MIC at <=0.25 times MIC incubated for overnight by microbroth dilution checkerboard assay; format: functional
Summary of the method: (§5)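 Checkerboard run under the MIC conditions (TSB, overnight, 37 °C). Antibiotic and lipoguanidine 2-fold series were combined on one plate before bacteria were added. Growth/no-growth was scored as for the MIC (<0.1 OD600). Single-agent MICs were measured on the same plates. Three independent repeats were done.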

Escherichia coli [8] = assay: Synergistic antibacterial activity against Escherichia coli NCTC 12923 assessed as novobiocin MIC at <=0.25 times MIC incubated for overnight by microbroth dilution checkerboard assay; format: functional; summary of the method: as §1
Klebsiella pneumoniae [9] = assay: Synergistic antibacterial activity against Klebsiella pneumoniae M6 assessed as bacterial growth inhibition incubated for overnight in presence of PBMN by microbroth dilution method relative to control; format: functional
Summary of the method: (§6)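 Adapted broth microdilution in TSB. The test compound was in a 2-fold dilution series, with PMBN added at a fixed 30 µg/mL. Bacteria at OD 0.02 were added, and plates were incubated overnight at 37 °C. Growth/no growth was read as for the MIC (<0.1 OD600).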

Acinetobacter baumannii [10] = assay: Synergistic antibacterial activity against Acinetobacter baumannii AYE assessed as novobiocin MIC at <=0.25 times MIC incubated for overnight by microbroth dilution checkerboard assay; format: functional; summary of the method: as §1
Escherichia coli [11] = assay: Synergistic antibacterial activity against Escherichia coli NCTC 12923 assessed as fold change in novobiocin MIC at <=0.25 times MIC incubated for overnight by microbroth dilution checkerboard assay relative to novobiocin alone; format: functional; summary of the method: as §1
Pseudomonas aeruginosa [12] = assay: Synergistic antibacterial activity against Pseudomonas aeruginosa NCTC 13437 assessed as novobiocin MIC at <=0.25 times MIC incubated for overnight by microbroth dilution checkerboard assay; format: functional; summary of the method: as §4
Acinetobacter baumannii [13] = assay: Synergistic antibacterial activity against Acinetobacter baumannii ATCC 17978 assessed as fold change in novobiocin MIC at <=0.25 times MIC incubated for overnight by microbroth dilution checkerboard assay relative to novobiocin alone; format: functional; summary of the method: as §1
Acinetobacter baumannii [14] = assay: Synergistic antibacterial activity against Acinetobacter baumannii AYE assessed as bacterial growth inhibition incubated for overnight in presence of PBMN by microbroth dilution method relative to control; format: functional; summary of the method: as §6
Cell membrane [15] = assay: Induction of outer membrane permeabilization in Klebsiella pneumoniae NCTC 13368 assessed as increase fluorescence intensity by measuring NPN uptake factor measured immediately for 2 hrs by fluorescence based analysis; format: subcellular; summary of the method: as §3
Acinetobacter baumannii [16] = assay: Synergistic antibacterial activity against Acinetobacter baumannii ATCC 17978 assessed as bacterial growth inhibition incubated for overnight in presence of PBMN by microbroth dilution method relative to control; format: functional; summary of the method: as §6
Klebsiella pneumoniae [17] = assay: Synergistic antibacterial activity against Klebsiella pneumoniae NCTC 13368 assessed as fold change in novobiocin MIC at <=0.25 times MIC incubated for overnight by microbroth dilution checkerboard assay relative to novobiocin alone; format: functional; summary of the method: as §1
Pseudomonas aeruginosa [18] = assay: Synergistic antibacterial activity against Pseudomonas aeruginosa PAO1 assessed as novobiocin MIC at <=0.25 times MIC incubated for overnight by microbroth dilution checkerboard assay; format: functional; summary of the method: as §4
Klebsiella pneumoniae [19] = assay: Synergistic antibacterial activity against […] Klebsiella pneumoniae M6 assessed as novobiocin MIC at <=0.25 times MIC incubated for overnight by microbroth dilution checkerboard assay; format: functional; summary of the method: as §5
Pseudomonas aeruginosa [20] = assay: Synergistic antibacterial activity against Pseudomonas aeruginosa PAO1 assessed as bacterial growth inhibition incubated for overnight in presence of […] by microbroth dilution method relative to control; format: functional
Summary of the method: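 Fixed-concentration combination MIC in TSB. The first agent was set in a two-fold dilution series (100 µL/well), then 50 µL/well of the second agent at a fixed concentration was added; PMBN was fixed at 30 µg/mL. Bacteria at OD 0.02 (50 µL) went into 150 µL of compounds, overnight at 37 °C. MIC was the lowest concentration without visible growth (<0.1 OD600).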

Klebsiella pneumoniae [21] = assay: Synergistic antibacterial activity against Klebsiella pneumoniae NCTC 13368 assessed as bacterial growth inhibition incubated for overnight in presence of PBMN by microbroth dilution method relative to control; format: functional; summary of the method: as §6
Escherichia coli [22] = assay: Synergistic antibacterial activity against Escherichia coli NCTC 12923 assessed as bacterial growth inhibition incubated for overnight in presence of PBMN by microbroth dilution method relative to control; format: functional; summary of the method: as §6
Pseudomonas aeruginosa [23] = assay: Synergistic antibacterial activity against Pseudomonas aeruginosa NCTC 13437 assessed as fold change in novobiocin MIC at <=0.25 times MIC incubated for overnight by microbroth dilution checkerboard assay relative to novobiocin alone; format: functional; summary of the method: as §1
Erythrocyte = assay: Hemolytic activity in human Red blood cells at 512 microg/ml measured after 1 hrs by absorbance based assay; format: toxicity, cell-based; details: dose 512 µg/ml; summary of the method: as §2

## CCCCCCCCCCNC(=N)NCCCCN
Acinetobacter baumannii [1]
  MIC: 0.25 µg/mL
Acinetobacter baumannii [2]
  fold change (FC): >=4
[3]
  hemolysis at 1 h, 512 microg/ml: 8.2%
Klebsiella pneumoniae [4]
  fold change (FC): >=4
Cell membrane [5]
  Activity: > 1
Pseudomonas aeruginosa [6]
  fold change (FC): >=4
Klebsiella pneumoniae [7]
  MIC: 16 µg/mL
Escherichia coli [8]
  MIC: 0.5 µg/mL
Klebsiella pneumoniae [9]
  inhibition (INH): <20%
Acinetobacter baumannii [10]
  MIC: ≤ 0.125 µg/mL
Escherichia coli [11]
  fold change (FC): >=4
Pseudomonas aeruginosa [12]
  MIC: 8 µg/mL
Acinetobacter baumannii [13]
  fold change (FC): >=4
Acinetobacter baumannii [14]
  inhibition (INH): <20%
Cell membrane [15]
  Activity: > 1
Acinetobacter baumannii [16]
  inhibition (INH): <20%
Klebsiella pneumoniae [17]
  fold change (FC): >=4
Pseudomonas aeruginosa [18]
  MIC: 2 µg/mL
Klebsiella pneumoniae [19]
  MIC: 4 µg/mL
Pseudomonas aeruginosa [20]
  inhibition (INH): <20%
Klebsiella pneumoniae [21]
  inhibition (INH): <20%
Escherichia coli [22]
  inhibition (INH): <20%
Pseudomonas aeruginosa [23]
  fold change (FC): >=4

## CCCCCCCC/C=C\CCCCCCCCNC(=N)NCCCCNC(=N)N
Acinetobacter baumannii [1]
  MIC: ≤ 0.125 µg/mL
Acinetobacter baumannii [2]
  fold change (FC): 0
Klebsiella pneumoniae [4]
  fold change (FC): >=4
Pseudomonas aeruginosa [6]
  fold change (FC): 0
Klebsiella pneumoniae [7]
  MIC: > 128 µg/mL
Escherichia coli [8]
  MIC: 4 µg/mL
Klebsiella pneumoniae [9]
  inhibition (INH): <20%
Acinetobacter baumannii [10]
  MIC: ≤ 0.125 µg/mL
Escherichia coli [11]
  fold change (FC): >=4
Pseudomonas aeruginosa [12]
  MIC: > 128 µg/mL
Acinetobacter baumannii [13]
  fold change (FC): >=4
Acinetobacter baumannii [14]
  inhibition (INH): <20%
Acinetobacter baumannii [16]
  inhibition (INH): <20%
Klebsiella pneumoniae [17]
  fold change (FC): 0
Erythrocyte
  Activity: Toxic
Pseudomonas aeruginosa [18]
  MIC: > 128 µg/mL
Klebsiella pneumoniae [19]
  MIC: 1 µg/mL
Pseudomonas aeruginosa [20]
  inhibition (INH): <20%
Klebsiella pneumoniae [21]
  inhibition (INH): <20%
Escherichia coli [22]
  inhibition (INH): <20%
Pseudomonas aeruginosa [23]
  fold change (FC): 0

## CCCCC/C=C\C/C=C\CCCCCCCCNC(=N)NCCCCN
Acinetobacter baumannii [1]
  MIC: 1 µg/mL
Acinetobacter baumannii [2]
  fold change (FC): >=4
[3]
  hemolysis at 1 h, 512 microg/ml: 100%
Klebsiella pneumoniae [4]
  fold change (FC): 0
Pseudomonas aeruginosa [6]
  fold change (FC): 0
Klebsiella pneumoniae [7]
  MIC: > 128 µg/mL
Escherichia coli [8]
  MIC: > 128 µg/mL
Acinetobacter baumannii [10]
  MIC: 1 µg/mL
Escherichia coli [11]
  fold change (FC): 0
Pseudomonas aeruginosa [12]
  MIC: > 128 µg/mL
Acinetobacter baumannii [13]
  fold change (FC): 0
Klebsiella pneumoniae [17]
  fold change (FC): 0
Erythrocyte
  Activity: Toxic
Pseudomonas aeruginosa [18]
  MIC: > 128 µg/mL
Klebsiella pneumoniae [19]
  MIC: 64 µg/mL
Pseudomonas aeruginosa [23]
  fold change (FC): 0

## CC/C=C\C/C=C\C/C=C\CCCCCCCCNC(=N)NCCCCN
Acinetobacter baumannii [1]
  MIC: ≤ 0.125 µg/mL
Acinetobacter baumannii [2]
  fold change (FC): >=4
Klebsiella pneumoniae [4]
  fold change (FC): >=4
Pseudomonas aeruginosa [6]
  fold change (FC): 0
Klebsiella pneumoniae [7]
  MIC: > 128 µg/mL
Escherichia coli [8]
  MIC: 32 µg/mL
Acinetobacter baumannii [10]
  MIC: ≤ 0.125 µg/mL
Escherichia coli [11]
  fold change (FC): 0
Pseudomonas aeruginosa [12]
  MIC: > 128 µg/mL
Acinetobacter baumannii [13]
  fold change (FC): >=4
Klebsiella pneumoniae [17]
  fold change (FC): 0
Erythrocyte
  Activity: Toxic
Pseudomonas aeruginosa [18]
  MIC: > 128 µg/mL
Klebsiella pneumoniae [19]
  MIC: 8 µg/mL
Pseudomonas aeruginosa [23]
  fold change (FC): 0

## CCCCCCCC/C=C\CCCCCCCCNC(=N)NCCCCN
Acinetobacter baumannii [1]
  MIC: ≤ 0.125 µg/mL
Acinetobacter baumannii [2]
  fold change (FC): >=4
Klebsiella pneumoniae [4]
  fold change (FC): >=4
Pseudomonas aeruginosa [6]
  fold change (FC): 0
Klebsiella pneumoniae [7]
  MIC: > 128 µg/mL
Escherichia coli [8]
  MIC: > 128 µg/mL
Klebsiella pneumoniae [9]
  inhibition (INH): <20%
Acinetobacter baumannii [10]
  MIC: ≤ 0.125 µg/mL
Escherichia coli [11]
  fold change (FC): 0
Pseudomonas aeruginosa [12]
  MIC: > 128 µg/mL
Acinetobacter baumannii [13]
  fold change (FC): >=4
Acinetobacter baumannii [14]
  inhibition (INH): <20%
Acinetobacter baumannii [16]
  inhibition (INH): <20%
Klebsiella pneumoniae [17]
  fold change (FC): 0
Erythrocyte
  Activity: Toxic
Pseudomonas aeruginosa [18]
  MIC: > 128 µg/mL
Klebsiella pneumoniae [19]
  MIC: 16 µg/mL
Pseudomonas aeruginosa [20]
  inhibition (INH): <20%
Klebsiella pneumoniae [21]
  inhibition (INH): <20%
Escherichia coli [22]
  inhibition (INH): <20%
Pseudomonas aeruginosa [23]
  fold change (FC): 0

## CCCCCCCCCCCCNC(=N)NCCCCN
Klebsiella pneumoniae [9]
  inhibition (INH): <20%
Acinetobacter baumannii [14]
  inhibition (INH): <20%
Acinetobacter baumannii [16]
  inhibition (INH): <20%
Erythrocyte
  Activity: Toxic
Pseudomonas aeruginosa [20]
  inhibition (INH): <20%
Klebsiella pneumoniae [21]
  inhibition (INH): <20%
Escherichia coli [22]
  inhibition (INH): <20%
